Assay results: ChEMBL document CHEMBL2040797, “Synthesis of benzimidazoles bearing oxadiazole nucleus as anticancer agents” (2012)

How the values were obtained:
Assay type in all cases: functional
MCF7 = experiment: Growth inhibition of human MCF7 cells at 10 uM after 48 hrs by sulforhodamine B assay; details: MCF7, 48 h, read-out: GI
Summary of the method: (§1)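 NCI one-dose primary screen at 10 (printed mM) across the 60-line panel. Cells in RPMI 1640 with 5% FBS and 2 mM L-glutamine, plated at 5000–40,000 cells/well and incubated 24 h before dosing. Exposure 48 h at 37 °C, 5% CO2. Adherent cells were fixed with cold TCA, suspension cells fixed after settling. SRB stain, absorbance 515 nm. Reported as percent growth of treated cells relative to control.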

RPMI-8226 = experiment: Growth inhibition of human RPMI8226 cells at 10 uM after 48 hrs by sulforhodamine B assay; details: RPMI-8226, 48 h, read-out: GI; summary of the method: as §1
HOP-92 [1] = experiment: Growth inhibition of human HOP92 cells at 10 uM after 48 hrs by sulforhodamine B assay; details: HOP-92, 48 h, read-out: GI; summary of the method: as §1
786-0 = experiment: Growth inhibition of human 786-0 cells at 10 uM after 48 hrs by sulforhodamine B assay; details: 786-0, 48 h, read-out: GI; summary of the method: as §1
HT-29 = experiment: Cytotoxicity against human HT-29 cells after 48 hrs by sulforhodamine B assay; details: HT-29, 48 h
Summary of the method: (§2)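 NCI 60-panel screen. Cells were grown in RPMI 1640 with 5% FBS and L-glutamine and plated at 5000–40,000 cells/well according to doubling time. They were preincubated 24 h at 37 °C, 5% CO2, then exposed 48 h to five 10-fold dilutions. Adherent cells were fixed with cold TCA, final 10%; suspension cells were fixed after settling. Cells were stained with 0.4% SRB and read at 515 nm. Tz/C/Ti growth curves gave GI50, TGI and LC50.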

M14 = experiment: Cytotoxicity against human M14 cells after 48 hrs by sulforhodamine B assay; details: M14, 48 h; summary of the method: as §2
LOX IMVI = experiment: Growth inhibition of human LOXIMVI cells at 10 uM after 48 hrs by sulforhodamine B assay; details: read-out: GI; summary of the method: as §1
SF-268 [2] = experiment: Cytotoxicity against human SF268 cells after 48 hrs by sulforhodamine B assay; details: SF-268, 48 h; summary of the method: as §2
HOP-92 [3] = experiment: Cytotoxicity against human HOP92 cells after 48 hrs by sulforhodamine B assay; details: HOP-92, 48 h; summary of the method: as §2
K562 = experiment: Growth inhibition of human K562 cells at 10 uM after 48 hrs by sulforhodamine B assay; details: K562, 48 h, read-out: GI; summary of the method: as §1
NCI-H460 = experiment: Cytotoxicity against human NCI-H460 cells after 48 hrs by sulforhodamine B assay; details: NCI-H460, 48 h; summary of the method: as §2
TK-10 = experiment: Cytotoxicity against human TK10 cells after 48 hrs by sulforhodamine B assay; details: TK-10, 48 h
Summary of the method: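 NCI 60 panel five-dose screen. Cells in RPMI 1640 with 5% FBS and 2 mM L-glutamine, plated at 5000–40,000 cells/well and preincubated 24 h. Compounds were tested at five 10-fold concentrations (0.01–100) for 48 h at 37 °C, 5% CO2. Cells were fixed with TCA and stained with SRB, absorbance 515 nm. GI50, TGI and LC50 were taken from % growth curves against time-zero and control.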

RXF 393 = experiment: Cytotoxicity against human RXF393 cells after 48 hrs by sulforhodamine B assay; details: RXF 393, 48 h; summary of the method: as §2
HCT-15 = experiment: Growth inhibition of human HCT15 cells at 10 uM after 48 hrs by sulforhodamine B assay; details: HCT-15, 48 h, read-out: GI; summary of the method: as §1
SK-MEL-28 = experiment: Growth inhibition of human SK-MEL-28 cells at 10 uM after 48 hrs by sulforhodamine B assay; details: SK-MEL-28, 48 h, read-out: GI
Summary of the method: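 NCI-60 single-dose screen. Cells grown in RPMI 1640 with 5% FBS and L-glutamine, plated at 5000–40,000 cells/well by doubling time, and preincubated 24 h at 37 °C, 5% CO2. Compound stocks in DMSO, added at one concentration, then incubated 48 h. Adherent cells fixed with cold TCA (10% final), stained with 0.4% SRB, dye solubilized in 10 mM Tris base, A515 read. Reported as percent growth relative to untreated control.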

SF-268 [4] = experiment: Growth inhibition of human SF268 cells at 10 uM after 48 hrs by sulforhodamine B assay; details: SF-268, 48 h, read-out: GI; summary of the method: as §1
HCC 2998 = experiment: Growth inhibition of human HCC2998 cells at 10 uM after 48 hrs by sulforhodamine B assay; details: HCC 2998, 48 h, read-out: GI; summary of the method: as §1
OVCAR-8 = experiment: Growth inhibition of human OVCAR8 cells at 10 uM after 48 hrs by sulforhodamine B assay; details: OVCAR-8, 48 h, read-out: GI; summary of the method: as §1
IGROV-1 = experiment: Cytotoxicity against human IGROV1 cells after 48 hrs by sulforhodamine B assay; details: IGROV-1, 48 h; summary of the method: as §2
ACHN [5] = experiment: Growth inhibition of human ACHN cells at 10 uM after 48 hrs by sulforhodamine B assay; details: read-out: GI; summary of the method: as §1
NCI-H226 = experiment: Growth inhibition of human NCI-H226 cells at 10 uM after 48 hrs by sulforhodamine B assay; details: NCI-H226, 48 h, read-out: GI; summary of the method: as §1
KM12 = experiment: Cytotoxicity against human KM12 cells after 48 hrs by sulforhodamine B assay; details: KM12, 48 h; summary of the method: as §2
A549 = experiment: Cytotoxicity against human A549 cells after 48 hrs by sulforhodamine B assay; details: A549, 48 h; summary of the method: as §2
HOP-62 = experiment: Cytotoxicity against human HOP62 cells after 48 hrs by sulforhodamine B assay; details: HOP-62, 48 h; summary of the method: as §2
SF-539 = experiment: Cytotoxicity against human SF539 cells after 48 hrs by sulforhodamine B assay; details: SF-539, 48 h; summary of the method: as §2
ACHN [6] = experiment: Cytotoxicity against human ACHN cells after 48 hrs by sulforhodamine B assay; summary of the method: as §2
PC-3 = experiment: Cytotoxicity against human PC3 cells after 48 hrs by sulforhodamine B assay; details: PC-3, 48 h; summary of the method: as §2
NCI-H522 = experiment: Growth inhibition of human NCI-H522 cells at 10 uM after 48 hrs by sulforhodamine B assay; details: NCI-H522, 48 h, read-out: GI; summary of the method: as §1
[7] = read-out: LC50 (the source's name)

How did the inhibition of growth at 10 µM (MCF7) turn out when `O=C(CCc1nnc(-c2ccc(Cl)cc2Cl)o1)c1nc2ccccc2[nH]1` was run?
Its inhibition of growth at 10 µM is 55.3%.

And the inhibition of growth at 10 µM (RPMI-8226)?
The inhibition of growth at 10 µM was 69.1%.

And the inhibition of growth at 10 µM (HOP-92 [1])?
Its inhibition of growth at 10 µM is 93.3%.

What about the inhibition of growth at 10 µM (786-0) of the same compound?
Its inhibition of growth at 10 µM is 26.2%.

What about the GI50 (HT-29) of the same compound?
Its GI50 is 3.77 µM.

What about the TGI (HT-29) of the same compound?
The TGI was 55.1 µM.

What about the CC50 (HT-29; [7]) of the same compound?
Its CC50 is 100 µM.

What about the GI50 (M14) of the same compound?
The GI50 was 5.86 µM.

What about the TGI (M14) of the same compound?
The TGI was 31.5 µM.

What about the CC50 (M14; [7]) of the same compound?
Its CC50 is 100 µM.

And the inhibition of growth at 10 µM (LOX IMVI)?
Its inhibition of growth at 10 µM is 44.9%.

And the GI50 (SF-268 [2])?
The GI50 was 7.3 µM.

And the TGI (SF-268 [2])?
The TGI was 46.6 µM.

What about the CC50 (SF-268 [2]; [7]) of the same compound?
Its CC50 is 100 µM.

What about the GI50 (HOP-92 [3]) of the same compound?
Its GI50 is 1.77 µM.

And the TGI (HOP-92 [3])?
The TGI was 15.8 µM.

And the CC50 (HOP-92 [3]; [7])?
Its CC50 is 100 µM.

And the inhibition of growth at 10 µM (K562)?
Its inhibition of growth at 10 µM is 97.8%.

And the GI50 (NCI-H460)?
Its GI50 is 4.99 µM.

What about the TGI (NCI-H460) of the same compound?
Its TGI is 28.6 µM.

What about the CC50 (NCI-H460; [7]) of the same compound?
Its CC50 is 100 µM.

And the GI50 (TK-10)?
Its GI50 is 16.4 µM.

And the TGI (TK-10)?
Its TGI is 100 µM.

And the CC50 (TK-10; [7])?
The CC50 was 100 µM.

And the GI50 (RXF 393)?
Its GI50 is 4.3 µM.

And the TGI (RXF 393)?
The TGI was 49.7 µM.

And the CC50 (RXF 393; [7])?
The CC50 was 100 µM.

What about the inhibition of growth at 10 µM (HCT-15) of the same compound?
The inhibition of growth at 10 µM was 18.5%.

And the inhibition of growth at 10 µM (SK-MEL-28)?
The inhibition of growth at 10 µM was 17.3%.

What about the inhibition of growth at 10 µM (SF-268 [4]) of the same compound?
Its inhibition of growth at 10 µM is 31.9%.

And the inhibition of growth at 10 µM (HCC 2998)?
Its inhibition of growth at 10 µM is 34.1%.

What about the inhibition of growth at 10 µM (OVCAR-8) of the same compound?
Its inhibition of growth at 10 µM is 42.8%.

And the GI50 (IGROV-1)?
Its GI50 is 5.26 µM.

What about the TGI (IGROV-1) of the same compound?
Its TGI is 39.1 µM.

What about the CC50 (IGROV-1; [7]) of the same compound?
Its CC50 is 100 µM.

What about the inhibition of growth at 10 µM (ACHN [5]) of the same compound?
Its inhibition of growth at 10 µM is 18.7%.

What about the inhibition of growth at 10 µM (NCI-H226) of the same compound?
The inhibition of growth at 10 µM was 16.3%.

What about the GI50 (KM12) of the same compound?
Its GI50 is 3.16 µM.

And the TGI (KM12)?
The TGI was 11 µM.

And the CC50 (KM12; [7])?
The CC50 was 100 µM.

What about the GI50 (A549) of the same compound?
Its GI50 is 10.4 µM.

What about the TGI (A549) of the same compound?
Its TGI is 100 µM.

And the CC50 (A549; [7])?
Its CC50 is 100 µM.

And the GI50 (HOP-62)?
Its GI50 is 7.67 µM.

And the TGI (HOP-62)?
The TGI was 41.3 µM.

What about the CC50 (HOP-62; [7]) of the same compound?
Its CC50 is 100 µM.

What about the GI50 (SF-539) of the same compound?
Its GI50 is 10.5 µM.

What about the TGI (SF-539) of the same compound?
Its TGI is 39.6 µM.

And the CC50 (SF-539; [7])?
The CC50 was 100 µM.

And the GI50 (ACHN [6])?
The GI50 was 11.9 µM.

What about the TGI (ACHN [6]) of the same compound?
Its TGI is 100 µM.

What about the CC50 (ACHN [6]; [7]) of the same compound?
The CC50 was 100 µM.

And the GI50 (PC-3)?
The GI50 was 3.71 µM.

What about the TGI (PC-3) of the same compound?
Its TGI is 100 µM.

What about the CC50 (PC-3; [7]) of the same compound?
The CC50 was 100 µM.

What about the inhibition of growth at 10 µM (NCI-H522) of the same compound?
The inhibition of growth at 10 µM was 50.2%.
